# Activity calls are given as the source filed them. No cut-off for these calls is given here.
# How the values were obtained:
# Type in all cases: functional
# Escherichia coli [1] = test: Antibacterial activity against 2.5 x 10^6 CFU/mL Escherichia coli ATCC 25922 assessed as time required for bacterial killing at 100 uM by microscopy based bacterial killing assay
# Escherichia coli [2] = test: Antibacterial activity against 5 x 10^5 CFU/mL Escherichia coli ATCC 25922 after 72 hrs by CLSI M07-A8 broth microdilution method
# In short: (§1)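 Broth microdilution in Mueller-Hinton broth at 37 °C. Serially diluted compound added in triplicate wells, then overnight culture diluted to about 5 × 10⁶ cfu/mL inoculum, giving 5 × 10⁵ cfu/well. Inoculum checked by serial dilution and plating. Plates incubated 72 h at 37 °C. MIC is the lowest concentration with no growth visible by eye. At least 3 repeats per organism.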
# Escherichia coli [3] = test: Antibacterial activity against 5 x 10^5 CFU/mL Escherichia coli ATCC 25922 incubated for 72 hrs followed by growing of cells on trypticase soy agar plate for 24 hrs by CLSI M07-A8 broth microdilution method
# In short: (§2)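 After the 72 h, 37 °C Mueller-Hinton microdilution (5 × 10⁵ cfu/well, triplicate wells), 100 µl from each triplicate set is plated on trypticase soy agar and incubated 24 h. MBC is the lowest concentration giving no colonies. At least 3 repeats per organism.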
# Pseudomonas aeruginosa [4] = test: Antibacterial activity against 5 x 10^5 CFU/mL Pseudomonas aeruginosa Boston 41501 ATCC 27853 incubated for 72 hrs followed by growing of cells on trypticase soy agar plate for 24 hrs by CLSI M07-A8 broth microdilution method; in short: as §2
# Staphylococcus aureus [5] = test: Antibacterial activity against 2.5 x 10^6 CFU/mL Staphylococcus aureus subsp. aureus ATCC 29213 assessed as time required for bacterial killing at 100 uM by microscopy based bacterial killing assay
# Enterococcus faecalis [6] = test: Antibacterial activity against 5 x 10^5 CFU/mL Enterococcus faecalis ATCC 29212 after 72 hrs by CLSI M07-A8 broth microdilution method; in short: as §1
# Pseudomonas aeruginosa [7] = test: Antibacterial activity against 5 x 10^5 CFU/mL Pseudomonas aeruginosa Boston 41501 ATCC 27853 after 72 hrs by CLSI M07-A8 broth microdilution method; in short: as §1
# Enterococcus faecalis [8] = test: Antibacterial activity against 2.5 x 10^6 CFU/mL Enterococcus faecalis ATCC 29212 assessed as time required for bacterial killing at 100 uM by microscopy based bacterial killing assay
# Staphylococcus aureus [9] = test: Antibacterial activity against 5 x 10^5 CFU/mL Staphylococcus aureus subsp. aureus ATCC 29213 after 72 hrs by CLSI M07-A8 broth microdilution method; in short: as §1
# Staphylococcus aureus [10] = test: Antibacterial activity against 5 x 10^5 CFU/mL Staphylococcus aureus subsp. aureus ATCC 29213 incubated for 72 hrs followed by growing of cells on trypticase soy agar plate for 24 hrs by CLSI M07-A8 broth microdilution method; in short: as §2
# Enterococcus faecalis [11] = test: Antibacterial activity against 5 x 10^5 CFU/mL Enterococcus faecalis ATCC 29212 incubated for 72 hrs followed by growing of cells on trypticase soy agar plate for 24 hrs by CLSI M07-A8 broth microdilution method; in short: as §2
Compound,Time (Escherichia coli [1]) [h],"MIC (Escherichia coli [2]; ATCC 25922, 72 h) [µM]",MBC (Escherichia coli [3]) [µM],MBC (Pseudomonas aeruginosa [4]) [µM],Time (Staphylococcus aureus [5]) [h],"MIC (Enterococcus faecalis [6]; ATCC 29212, 72 h) [µM]","MIC (Pseudomonas aeruginosa [7]; Boston 41501 ATCC 27853, 72 h) [µM]",Time (Enterococcus faecalis [8]) [h],"MIC (Staphylococcus aureus [9]; ATCC 29213, 72 h) [µM]",MBC (Staphylococcus aureus [10]) [µM],MBC (Enterococcus faecalis [11]) [µM],Activity (Escherichia coli [1]),Activity (Enterococcus faecalis [8]),Activity (Staphylococcus aureus [5]),MIC (Escherichia coli [2]) [µM],MIC (Enterococcus faecalis [6]) [µM],MIC (Pseudomonas aeruginosa [7]) [µM],MIC (Staphylococcus aureus [9]) [µM]
CCCCCCCCCCCCCCCCCCOc1cc(C[N+](C)(C)C)ccc1C[N+](C)(C)C.[Br-].[Br-],0.5,63,63,250,0.25,31,250,0.25,16,16,31,,,,,,,
CCCCCCCCCCCCCCOc1c(C[N+](C)(C)C)cccc1C[N+](C)(C)C.[Br-].[Br-],,125,125,500,48,50,500,,16,16,50,inactive,inactive,,,,,
CCCCCCCCCCCCCCOc1cc(C[N+](C)(C)C)cc(C[N+](C)(C)C)c1.[Br-].[Br-],1,31,31,63,0.25,31,63,0.25,4,4,31,,,,,,,
CCCCCCCCCCCCCCOc1cccc(C[N+](C)(C)C)c1C[N+](C)(C)C.[Br-].[Br-],0.5,63,63,125,1,31,125,24,6,6,31,,,,,,,
CCCCCCCCCCCCOS(=O)(=O)[O-].[Na+] [SODIUM LAURYL SULFATE],,> 500,> 500,> 500,,500,> 500,,250,250,500,,,,,,,
CCCCCCCCCCOc1ccc(C[N+](C)(C)C)cc1.[Br-],0.5,63,63,250,0.5,16,250,0.5,8,8,16,,,,,,,
CCCCCCCCCCCCOc1cc(C[N+](C)(C)C)ccc1C[N+](C)(C)C,,500,500,> 500,,125,> 500,,31,31,125,inactive,inactive,inactive,,,,
CCCCCCCCCCCCCCOc1cc(C[N+](C)(C)C)ccc1C[N+](C)(C)C.[Br-].[Br-],72,63,63,250,48,31,250,48,16,16,31,,,,,,,
CCCCCCCCCCCCCCCCOc1cc(C[N+](C)(C)C)cc(C[N+](C)(C)C)c1.[Br-].[Br-],0.25,63,63,125,0.25,31,125,0.25,8,8,31,,,,,,,
"N,N,N-trimethylhexadecan-1-aminium bromide",,,63,> 500,,,,,,4,4,,,,63,4,> 500,4
CCCCCCCCCCCCCCOc1ccc(C[N+](C)(C)C)cc1C[N+](C)(C)C.[Br-].[Br-],1,31,31,125,1,16,125,2,6,6,16,,,,,,,
CCCCCCCCCCOc1cc(C[N+](C)(C)C)ccc1C[N+](C)(C)C,,> 500,> 500,> 500,,500,> 500,,250,250,500,inactive,inactive,inactive,,,,
CCCCCCCCCCCCCCOc1ccc(C[N+](C)(C)C)cc1.[Br-],,> 500,> 500,> 500,0.25,16,> 500,0.25,6,6,16,inactive,,,,,,
CCCCCCCCCCCC[N+](C)(C)C,,250,250,> 500,,125,> 500,,63,63,125,,,,,,,
CCCCCCCCCCCCCCCCOc1cc(C[N+](C)(C)C)ccc1C[N+](C)(C)C.[Br-].[Br-],2,63,63,125,24,50,125,,16,16,50,,inactive,,,,,
